Reference: ChEMBL document CHEMBL2040795, “Synthesis, biological evaluation, and structure-activity relationships of 2-[2-(benzoylamino)benzoylamino]benzoic acid analogues as inhibitors of adenovirus replication” (J Med Chem, 2012)
pEC50: −log10 of the molar value.

Experiments:
[1] = Cytotoxicity against human A549 cells assessed as viability at 30 uM after 24 hrs by XTT assay; assay type: cell-based; conditions: read-out: Activity
Procedure, shortened: (§1)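 About 15000 A549 cells per well were seeded the day before. Compound was added in DMEM with 0.75 g/L NaHCO3 and 20 mM HEPES, then incubated 24 h at 37 °C, 5% CO2. XTT was added 4 h before reading formazan absorbance at 450 nm. Values are percentage viable cells, with DMSO baseline toxicity subtracted (0.15% DMSO at 30 μM, 0.30% at 60 μM).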

[2] = system: Human adenovirus 5; test: Antiviral activity against Adenovirus type 5 F2853-5b infected in human A549 cells assessed as inhibition of viral replication at 5 uM after 24 hrs by RT-PCR analysis; assay type: functional; conditions: Human mastadenovirus C, A549, 24 h
Procedure, shortened: (§2)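 Ad5-infected A549 cells incubated with compound for 24 h. DNA was then extracted and newly synthesized viral DNA quantified by real-time PCR of the hexon gene, normalized to cellular RNaseP gene. […] EC50 determined for selected compounds.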

[3] = Cytotoxicity against human A549 cells assessed as viability at 60 uM after 24 hrs by XTT assay; assay type: cell-based; conditions: read-out: Activity; procedure, shortened: as §1
[4] = system: Human adenovirus 5; test: Antiviral activity against Adenovirus type 5 F2853-5b infected in human A549 cells assessed as inhibition of viral replication at 15 uM after 24 hrs by RT-PCR analysis; assay type: functional; conditions: Human mastadenovirus C, A549, 24 h; procedure, shortened: as §2
[5] = Aqueous solubility of the compound in water; assay type: physicochemical; conditions: buffer
[6] = Chemical solubility of the compound in DMSO; assay type: physicochemical
[7] = system: Human adenovirus 5; test: Antiviral activity against Adenovirus type 5 F2853-5b infected in human A549 cells assessed as inhibition of viral replication after 24 hrs by RT-PCR analysis; assay type: functional, organism-based; conditions: Human mastadenovirus C, A549, 24 h; procedure, shortened: as §2

Row | Compound | inhibition at 5 µM [2] | inhibition at 15 µM [4] | other results
1 | O=C(Nc1ccccc1C(=O)Nc1ccccc1C(=O)O)c1ccccc1 | 89% | 91% | viability at 24 h, 30 µM [1]: 82%; viability at 24 h, 60 µM [3]: 83%
2 | COc1ccc(C(=O)Nc2ccccc2C(=O)Nc2ccccc2C(=O)O)cc1 | 0% | 67% | 
3 | Cc1ccccc1C(=O)Nc1cccc(C(=O)Nc2ccccc2C(=O)O)c1 | 5% | 7% | 
4 | CCOC(=O)c1cccc(NC(=O)c2ccccc2NC(=O)c2ccccc2)c1 |  | 0% | 
5 | O=C(O)c1cccc(NC(=O)c2ccccc2NC(=O)c2ccccc2)c1 |  | 8% | 
6 | CCOC(=O)c1ccc(NC(=O)c2ccccc2NC(=O)c2ccccc2)cc1 |  | 8% | 
7 | O=C(O)c1ccc(NC(=O)c2ccccc2NC(=O)c2ccccc2)cc1 |  | 8% | 
8 | CCOC(=O)c1ccccc1NC(=O)c1cccc(NC(=O)c2ccccc2)c1 |  | 25% | 
9 | O=C(Nc1cccc(C(=O)Nc2ccccc2C(=O)O)c1)c1ccccc1 |  | 39% | 
10 | CCOC(=O)c1ccccc1NC(=O)c1ccc(NC(=O)c2ccccc2)cc1 |  | 15% | 
11 | O=C(Nc1ccc(C(=O)Nc2ccccc2C(=O)O)cc1)c1ccccc1 |  | 47% | 
12 | CCOC(=O)c1ccccc1NC(=O)c1ccccc1NC(=O)c1ccccc1 |  |  | solubility [5]: Insoluble; solubility [6]: Insoluble
13 | O=C(Nc1ccccc1C(=O)Nc1ccccc1)c1ccccc1 |  | 18% | 
14 | Cc1ccc(NC(=O)c2ccccc2NC(=O)c2ccccc2C(=O)O)cc1 | 0% | 0% | 
15 | Cc1ccccc1C(=O)Nc1ccccc1C(=O)Nc1ccc(C(=O)O)cc1 | 0% | 20% | 
16 | Cc1ccc(C(=O)Nc2ccccc2C(=O)Nc2ccccc2C(=O)O)cc1 | 0% | 85% | 
17 | NC(=O)c1ccccc1NC(=O)c1cccc(NC(=O)c2ccccc2)c1 | 0% | 19% | 
18 | Cc1ccc(C(=O)Nc2ccccc2C(=O)Nc2ccccc2C)cc1 | 0% | 12% | 
19 | CC(=O)Nc1ccccc1C(=O)Nc1ccccc1C(=O)O | 4% | 24% | 
20 | CS(=O)(=O)Nc1ccccc1C(=O)Nc1ccccc1C(=O)O | 0% | 23% | 
21 | Cc1ccc(S(=O)(=O)Nc2ccccc2C(=O)Nc2ccccc2C(=O)O)cc1 | 2% | 8% | 

Row | Compound | inhibition at 5 µM [2] | inhibition at 15 µM [4] | other results
22 | CC(C)(C)C(=O)Nc1ccccc1C(=O)Nc1ccccc1C(=O)O | 45% | 52% | 
23 | O=C(O)c1ccccc1NC(=O)c1ccccc1NC(=O)C1CCCCC1 | 20% | 55% | 
24 | O=C(O)CCC(=O)Nc1ccccc1C(=O)Nc1ccccc1C(=O)O | 0% | 0% | 
25 | O=C(Nc1ccccc1C(=O)Nc1ccccc1C(=O)O)c1ccccc1F | 96% | 98% | viability at 24 h, 30 µM [1]: 85%; viability at 24 h, 60 µM [3]: 83%; pEC50 [7]: 5.64
26 | O=C(Nc1ccccc1C(=O)Nc1ccccc1C(=O)O)c1cccc(F)c1 | 41% |  | 
27 | O=C(Nc1ccccc1C(=O)Nc1ccccc1C(=O)O)c1ccc(F)cc1 | 76% | 95% | 
28 | O=C(Cc1ccccc1)Nc1ccccc1C(=O)Nc1ccccc1C(=O)O | 32% | 21% | 
29 | O=C(O)Cc1ccccc1NC(=O)c1ccccc1NC(=O)c1ccccc1 | 0% | 0% | 
30 | O=C(Cc1ccccc1NC(=O)c1ccccc1)Nc1ccccc1C(=O)O | 0% | 0% | 
31 | O=C(Nc1ccccc1C(=O)Nc1cc(Cl)ccc1C(=O)O)c1ccccc1F | 0% | 61% | 
32 | O=C(Nc1ccccc1C(=O)Nc1ccc(Cl)cc1C(=O)O)c1ccccc1F | 0% | 0% | 
33 | COc1ccc(C(=O)O)c(NC(=O)c2ccccc2NC(=O)c2ccccc2F)c1 | 0% | 0% | 
34 | COc1ccc(NC(=O)c2ccccc2NC(=O)c2ccccc2F)c(C(=O)O)c1 | 28% | 78% | 
35 | O=C(Nc1ccccc1C(=O)Nc1cc(F)c(F)cc1C(=O)O)c1ccccc1F | 0% | 0% | 
36 | O=C(Nc1cc(Cl)ccc1C(=O)Nc1ccccc1C(=O)O)c1ccccc1F | 57% | 78% | 
37 | O=C(Nc1ccc(Cl)cc1C(=O)Nc1ccccc1C(=O)O)c1ccccc1F | 89% | 91% | viability at 24 h, 30 µM [1]: 91%; viability at 24 h, 60 µM [3]: 88%; pEC50 [7]: 6.24
38 | COc1ccc(C(=O)Nc2ccccc2C(=O)O)c(NC(=O)c2ccccc2F)c1 | 92% | 89% | viability at 24 h, 30 µM [1]: 92%; viability at 24 h, 60 µM [3]: 94%; pEC50 [7]: 5.64
39 | COc1ccc(NC(=O)c2ccccc2F)c(C(=O)Nc2ccccc2C(=O)O)c1 | 91% | 97% | viability at 24 h, 30 µM [1]: 84%; viability at 24 h, 60 µM [3]: 84%; pEC50 [7]: 5.85
40 | O=C(Nc1cc(F)c(F)cc1C(=O)Nc1ccccc1C(=O)O)c1ccccc1F | 94% | 93% | viability at 24 h, 30 µM [1]: 96%; viability at 24 h, 60 µM [3]: 96%; pEC50 [7]: 6.24
41 | Nc1ccn(C[C@@H](CO)OCP(=O)(O)O)c(=O)n1 [CIDOFOVIR] |  |  | viability at 24 h, 30 µM [1]: 100%; viability at 24 h, 60 µM [3]: 98%
